This note sets out measurements from the EternaBench riboswitch data.

The data set deals with MS2 coat protein. Briefly: apparent Kd, MS2 coat protein; higher = weaker binding; RNA-MaP array; FMN 200 µM where present. The method, boiled down: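 The apparent Kd is the median of filtered binding-curve fits, one per cluster, to green signal normalised to red-channel RNA signal and control-cluster median Fmax. The clusters were on Illumina sequencing chips, and stalled E. coli RNA polymerase had transcribed the designs on them. Titration used SNAP-549-labelled MS2 coat protein from 0.7 or 1.5 nM, doubling to 3 µM, without and then with constant ligand, in 100 mM Tris-HCl pH 7.5, 80 mM KCl, 4 mM MgCl2, BSA, DTT, yeast tRNA and Tween-20.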

[1] abbreviates: designed as: OFF switch for flavin mononucleotide, no ligand.
The mark [2] stands for this setting: ligand present: flavin mononucleotide, designed as: OFF switch for flavin mononucleotide.
Where [3] appears, read: designed as: ON switch for flavin mononucleotide, no ligand.
Setting [4] is: ligand present: flavin mononucleotide, designed as: ON switch for flavin mononucleotide.

As a reminder, the apparent Kd is the concentration giving half-maximal binding under the conditions of the assay.

“CUUUUGGCAGGAUAUGCUUUUUUUGACAUGAGGAUCACCCAUGUGAUGCAGUUUGGGUUUGCAGAAGGGCCUGAGU”: the “apparent Kd” value reads like this: under setting [1], 98.1 nM; under setting [2], 131 nM.

“AUGUAGUAAGGAUAUAGAAAGAAGGAGUAAGAUAGAGAGUUCUAGAAGGUACAUGAGGAUCACCCAUGUUGGAG”: the “apparent Kd” value under setting [1] worked out at 29 nM and the “apparent Kd” value under setting [2] is 26.4 nM.

For “GAGGAAAGGUAGCCCGACGUACCAGCAGAAGGGUGAUCAGACAUGAGGAUCACCCAUGUAGGAACACAGGAUAUGCAUGCACUU”, the “apparent Kd” value reads like this: under setting [3], 80 nM; under setting [4], 27.8 nM.

Turning to “UGAAAUCAUGUAGGAUAUGCAUGGCGAAGCUACGCAGAAGGACAUGAGGAUCACCCAUGUUCUAGCUACCGAGAACGGUGGCAA”, the “apparent Kd” value is, setting by setting: under setting [1], 20.9 nM; under setting [2], 109 nM.

Consider “UUGGACGUCGUAGGAUAUGUCGGAUAUUCCUACAUGAGGAUCACCCAUGUUGACAUGGAAGAAGGACAGAAGGACGAUGUCCAU”, for which the “apparent Kd” value under setting [3] was determined as 4.52 nM and the “apparent Kd” value under setting [4] was 3.87 nM.

For the sequence “CUGGUGUGAGGAUAUCAGGACACGUACGCGGGCAUGUCAAAUGAGAAGGCACAUGAGGAUCACCCAUGUGGGAC”, the “apparent Kd” value under setting [1] was found to be 29.7 nM and the “apparent Kd” value under setting [2] was determined as 41.6 nM.

As to “UUAUGCUUUGAGAAGGUUCAAACUACAUAUUGCGCACAUGAGGAUCACCCAUGUUGGUGAAUAAGAAAGGAUAUUAGACUGUGC”, the “apparent Kd” value was determined as 267 nM under setting [1] and 165 nM under setting [2].

For the sequence “CUUUUGUGAGGAUAUUAGUAGUAAAUAAAUAAAAUUACUACUGAGAAGGUACAUGAGGAUCACCCAUGUUCCUC”, the “apparent Kd” value runs as follows: under setting [1], 14.8 nM; under setting [2], 19.3 nM.

As for “GUAUUUUUACAGAAGGUGUAUUACAUGAGGAUCACCCAUGUAUUAUGGAAUAAAGUUGUUAUUUACAAGGAUAUGUACUAUUUU”, the “apparent Kd” value under setting [3] worked out at 19.3 nM and the “apparent Kd” value under setting [4] stood at 14.8 nM.

For “GCAGGCUUCGAGAAGGACAUGAGGAUCACCCAUGUGCGUGUGAAGCAGCCGUGAGGCUGCAUCAUGUAGGAUAUCGGAGUCUGG”, the “apparent Kd” value is, setting by setting: under setting [1], 72.2 nM; under setting [2], 525 nM.

With “GAAUAGCGAGGAUAUGCAAUGAAGAUAGUACGAUAUGGCUGACAUGAGGAUCACCCAUGUAGAAGGCGCUGAUC”, the “apparent Kd” value by setting is: under setting [1], 44.8 nM; under setting [2], 40 nM.

With “UUUUAGUCAGGAUAUACAUUUUUUUAUUUAUUUAUAAUAUUACAUGAGGAUCACCCAUGUAGAAGGGACAUUUU”, the “apparent Kd” value under setting [1] came out at 31.8 nM and the “apparent Kd” value under setting [2] was 26.5 nM.

As for “UUCCUCUUAACAUGAGGAUCACCCAUGUAUUAUUUGGUAAUUGAGGAUAUAUUUUUAAUGUUUAUAUAGAAGGCAAAUACAGUU”, the “apparent Kd” value turned out to be 45.7 nM under setting [1] and 49.3 nM under setting [2].

As to “AGCAAGUAUACAUGAGGAUCACCCAUGUUUGAUAGGGUUUUCAGAAGGUACAAUUUGAGAUAGAGUAAGGAUAUGAAAUAUGCG”, the “apparent Kd” value was 182 nM under setting [3] and 56.3 nM under setting [4].

On to “UGUCGGAGCAGAGGAUAUACAUGAGGAUCACCCAUGUAAUAAGAUCAAGCCUGGAAACAGGCAAUGUAGAAGGCUGCUCCGACA”, for which the “apparent Kd” value is, setting by setting: under setting [1], 34 nM; under setting [2], 422 nM.

Consider “UUUUAACUACAAUUACAUGAGGAUCACCCAUGUUUUGGGAUGCAGGAUAUGUGGUAUAUUAAUUAACAGAAGGGCAAUAAUUAA”, for which the “apparent Kd” value is, setting by setting: under setting [3], 57.6 nM; under setting [4], 46.4 nM.

“UGGUACAUGGGAGGAUAUCAUGUGAGAACAUGAGGAUCACCCAUGUCGAUGGAGACAUCGGAGAUUGAGAAGGCCCAUGUACCU”: the “apparent Kd” value turned out to be 1210 nM under setting [3] and 63.8 nM under setting [4].

“AGUGUCAUCGAGAAGGCCUUAAGAACAUGAGGAUCACCCAUGUAACAUGGGAGGAUAUCGAUGAUACAGCUACGUUUCGUAGCA”: the “apparent Kd” value reads like this: under setting [3], 12.4 nM; under setting [4], 5.21 nM.

As to “CGUAACUACAUAGGAUAUUGAUACAUGAGGAUCACCCAUGUUUUUGGGAUUAGUUUAAUAUUAAGCAAGAAGGAUGAAGUUACG”, the “apparent Kd” value is, setting by setting: under setting [3], 45.4 nM; under setting [4], 31.1 nM.

Turning to “GUGAUACAUGAGGAUCACCCAUGUCAGGAUAUGAUACUAUGUACUUCGGUACAUAGUAUCAGAAGGGACAGUGA”, the “apparent Kd” value stood at 138 nM under setting [1] and 92.5 nM under setting [2].

For “GGUAUGGACAGAGGAUAUACCGAUAGGAGAUACUAUCGACUAUUCCUCACAUGAGGAUCACCCAUGUAGAAGGCUGUCCAUACG”, the “apparent Kd” value is 17 nM under setting [1] and 65.5 nM under setting [2].

For “GUGCUGGAGCUUUGCUUUAGUCGUACAUGAGGAUCACCCAUGUAGGAUAUGGUAGGCUUUGCUUACUAGAAGGAUAGAGUGGUC”, the “apparent Kd” value is, setting by setting: under setting [1], 40.3 nM; under setting [2], 26.8 nM.

For the sequence “GGACCGCUUAGAAUUAGCGGCCGGCAGGAUAUGACAUGAGGAUCACCCAUGUGAACUCCAUUGGGUCAGAAGGGCCACGACACA”, the “apparent Kd” value reads like this: under setting [1], 23.9 nM; under setting [2], 86.4 nM.

With “CUAAUUCAUGUAGGAUAUGCGUGGCGAAGCUAUGCAGAAGGACAUGAGGAUCACCCAUGUCUUUCCGUCUGCGUACAGACGGAA”, the “apparent Kd” value reads like this: under setting [1], 24.7 nM; under setting [2], 201 nM.

As for “CAGGGUAGAGGAUAUACGUAGGUACAGAUCUGUGUGUUCCUACAUGAGGAUCACCCAUGUAGAAGGCUAGCCUG”, the “apparent Kd” value is, setting by setting: under setting [1], 89.7 nM; under setting [2], 324 nM.

Take “CUUUUGUGAGGAUAUUAGUAGUAAAUAAAUAAAAUUACUACUUAGAAGGCACAUGAGGAUCACCCAUGUUCCUC”: the “apparent Kd” value was found to be 26.9 nM under setting [1] and 219 nM under setting [2].

Take “AAAAAACAUGAGGAUCACCCAUGUGAGGAUAUCUGUAUCCAAAAGGAAGUGUAGGAUCGGAGAAGGCACUAGGA”: the “apparent Kd” value by setting is: under setting [1], 53.9 nM; under setting [2], 83.2 nM.

In the case of “CCUAGUUGGUAAGGAUAUCCUACACUAUUCUGACCCGUGCAAGCUACAUGAGGAUCACCCAUGUGGGAGAAGGUGCGUCAACAU”, the “apparent Kd” value is, setting by setting: under setting [1], 10.1 nM; under setting [2], 10.2 nM.

“GAACGCCUAGGAUAUACAUGAGGAUCACCCAUGUCGCCCAGUCCUGGAGUGACCUCUAGUAGAAGGAGGAAUAA”: the “apparent Kd” value was 480 nM under setting [1] and 135 nM under setting [2].

Consider “UCAGGCUUCGAGAAGGACAUGAAUCGUAGCAUUGCUACGAUGAAAUAUACAUGAGGAUCACCCAUGUAGGAUAUCGGAGUCUGC”, for which the “apparent Kd” value came to 5.35 nM under setting [1] and 6.13 nM under setting [2].

Consider “CGCAGGAUACAGAAGGAGUUAUUGAGAGGUUUACUAGGAUAUGUUCACAUGAGGAUCACCCAUGUCGUAUGGUUUUUUGUUGCG”, for which the “apparent Kd” value under setting [1] was found to be 22.6 nM and the “apparent Kd” value under setting [2] was found to be 16.1 nM.

Consider “AUUUAUGGCCAGAAGGACAUGAGGAUCACCCAUGUAGGAUAUGGACGAUUUUGCUCGGCGGCUUGUUUAGGAAGCACCGGUGGU”, for which the “apparent Kd” value worked out at 10.7 nM under setting [3] and 6.85 nM under setting [4].

For the sequence “AAUCGGGAGCAGAAGGCAUGUAAUAAAACAUGAGGAUCACCCAUGUAGUUAAGGCGAAAGCCGCAUGAGGAUAUGCUCCCGUAA”, the “apparent Kd” value under setting [3] was 5.39 nM and the “apparent Kd” value under setting [4] worked out at 4.99 nM.

In the case of “GGGUACAUCGGAGGAUAUCAUGUAAAUACAUGAGGAUCACCCAUGUCGAUGGAGACAUCAGAGAUUGAGAAGGCCGAUGUACCG”, the “apparent Kd” value by setting is: under setting [3], 14.9 nM; under setting [4], 6.15 nM.

“GCGUCAGAAUUAAUUGUGACAUACAGAAGGCAAAAGUUAUGUUCAGACAUGAGGAUCACCCAUGUUGAGGAUAUGUAGAGAAUC”: the “apparent Kd” value by setting is: under setting [1], 8.27 nM; under setting [2], 7.1 nM.

On to “UGGUACUAGGGAGGAUAUGGGAAGAUACAUGAGGAUCACCCAUGUUUAAGAAUGCCGAUAGGCAACUAGAAGGCCCUAGUACCU”, for which the “apparent Kd” value was found to be 406 nM under setting [3] and 18.7 nM under setting [4].

Regarding “AACAUGGUCCAGAAGGGCUAUUUAUUUAAUUAUUAUUUAGAACAGCAUAGCAGGAUAUGGUUAACAUGAGGAUCACCCAUGUAC”, the “apparent Kd” value was 16 nM under setting [3] and 11.5 nM under setting [4].

On to “GGGCAAAAGUAGAAGGGAUAUACGAAAAGUAUAUCAGGAUAUACAUGAGGAUCACCCAUGUUCUAAAAGUGAUAGUCCUCCCUA”, for which the “apparent Kd” value by setting is: under setting [1], 33.3 nM; under setting [2], 262 nM.

As to “UUGGACAGCUAGAGCUGCUAAGUACAUGAGGAUCACCCAUGUCAGGAUAUCCUUCCGCAAUGCGAGGAGAAGGGACAGGGUCCC”, the “apparent Kd” value is, setting by setting: under setting [1], 75.4 nM; under setting [2], 179 nM.

“GUACUGUAGUGAGGAUAUACGAGCUCGAUAGAGCGGCGAUCCAUAUAUACAUGAGGAUCACCCAUGUAGAAGGCACUUCAGUAC”: the “apparent Kd” value worked out at 7.07 nM under setting [1] and 96.5 nM under setting [2].

With “GCUCUAUGCGAGAAGGCGUGCAACAUGAGGAUCACCCAUGUCAGAGAUAUGAGGAUAUUGCAUAGAGCAAAAGACGGAAACGUC”, the “apparent Kd” value is, setting by setting: under setting [3], 6.68 nM; under setting [4], 4.48 nM.

On to “CACAGGGAUUCAGGAUAUAUUAGCCGAGGCCGCGUAGAAGGGAAAUCCUGACAUGAGGAUCACCCAUGUCGACCCGCCUUCCAU”, for which the “apparent Kd” value by setting is: under setting [3], 48.6 nM; under setting [4], 48.5 nM.

As for “AAAAAGUAAGGAUAUCGGCGGCGGCGGAGGCGGCGGCGGCUCGAGAAGGUACAUGAGGAUCACCCAUGUAAAAA”, the “apparent Kd” value was found to be 29.2 nM under setting [1] and 15.3 nM under setting [2].

Take “UUGGUUGUCGUAGGAUAUGUAGGAUAUUCCUACAUGAGGAUCACCCAUGUUCGCAUGGAAGAAGGACAGAAGGACGAUGACCAU”: the “apparent Kd” value by setting is: under setting [3], 1290 nM; under setting [4], 23.7 nM.

Consider “GCUAGACGUCGAGGAUAUGGGUGUGCGAGUCUUGGCACUGGACAUGAGGAUCACCCAUGUCGCUUCCAGAAGGCGACGUCCCUA”, for which the “apparent Kd” value by setting is: under setting [3], 38.6 nM; under setting [4], 6.39 nM.

In the case of “AAAGUGUGAAGCAGGGUGCUACAUGAGGAUCACCCAUGUCGGAGAAGGGCGCCGUUUCGCAUGGUGUAGGAUAUCUGGCGUGCA”, the “apparent Kd” value by setting is: under setting [1], 116 nM; under setting [2], 132 nM.

For “ACUGUUAAGACAGGAUAUCGAUUAUAACCUCUAAAACAUGAGGAUCACCCAUGUAGUCCGUAUUGCGAGAAGGGUCAUCUUAGA”, the “apparent Kd” value by setting is: under setting [3], 274 nM; under setting [4], 205 nM.
